We go through twelve compounds from ChEMBL document CHEMBL3044619, “Natural fungicides from Ruta graveolens L. leaves, including a new quinolone alkaloid” (J Agric Food Chem, 2003).

The source made the active and inactive calls. The rule behind the calls is not given here.

In assay [1] the test system is Colletotrichum fragariae. The experiment in a line: Antifungal activity against Colletotrichum fragariae assessed as growth inhibition at 30 to 300 uM after 48 hr by microplate photometric analysis. In kind it is functional. Put shortly:
(§1)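 96-well broth microdilution on conidia from 7–10-day PDA cultures of isolates from strawberry, grape or orchid. Conidia were in RPMI buffered with 0.165 M MOPS (pH 7). Ethanol stocks were diluted to final 30, 100 and 300 µM, with duplicate wells and compound-only blanks. Plates were incubated at 24 ± 2 °C under a 12-h photoperiod and read at A620 after 48 h. Results are % change versus untreated conidia controls, split-plot design run twice (n = 4).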

Assay [2] concerns Diaporthe ampelina. The experiment in a line: Antifungal activity against Diaporthe ampelina assessed as growth inhibition at 30 uM after 120 hr by microplate photometric analysis. In kind it is functional, organism-based. Put shortly:
(§2)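 P. viticola was isolated from grape, and its conidia were harvested from 7–10-day PDA cultures, filtered and adjusted photometrically to 1.0 × 10^6/mL. Growth was run in RPMI broth buffered with 0.165 M MOPS (pH 7) at final 30, 100 or 300 µM (120 mM stocks in 95% ethanol), with duplicate wells, at 24 ± 2 °C under a 12-h photoperiod. A620 was read at 120 h and expressed relative to untreated conidia controls.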

The subject of assay [3] is Colletotrichum acutatum. As to the kind of experiment: Antifungal activity against Colletotrichum acutatum assessed as growth inhibition at 300 uM after 48 hr by microplate photometric analysis. In kind it is functional. Conditions: read-out: GI. Put shortly: as §1
Assay [4] relates to Phomopsis obscurans. As to the kind of experiment: Antifungal activity against Phomopsis obscurans assessed as growth inhibition at 30 uM after 120 hr by microplate photometric analysis. The class given is functional. To be noted: Paraphomopsis obscurans, read-out: GI. Put shortly:
(§3)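 Phomopsis conidia, from strawberry or grape isolates grown 7–10 days on PDA, were tested in RPMI/0.165 M MOPS (pH 7) microtiter wells. Ethanol stocks were diluted to final 30, 100 and 300 µM, with duplicate wells and compound-only blanks. Incubation was at 24 ± 2 °C under a 12-h photoperiod, with A620 read at 120 h because germination is slow. Results are % change versus untreated conidia controls, run twice in time (n = 4).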

The test system of assay [5] is Colletotrichum gloeosporioides. The experiment in a line: Antifungal activity against Colletotrichum gloeosporioides assessed as growth inhibition at 100 uM after 48 hr by microplate photometric analysis. The class given is functional. Conditions: read-out: GI. Put shortly:
as §1

The test system of assay [6] is Botrytis cinerea. As to the kind of experiment: Antifungal activity against Botryotinia fuckeliana assessed as growth inhibition at 30 to 300 uM after 48 hr by microplate photometric analysis. The class given is functional, organism-based. Put shortly: as §1
Assay [7] has as its system Phomopsis obscurans. The experiment in a line: Antifungal activity against Phomopsis obscurans assessed as growth inhibition at 300 uM after 120 hr by microplate photometric analysis. The class given is functional. To be noted: Paraphomopsis obscurans; for inhibition of growth at 300 µM: read-out: GI. Put shortly: as §3
Assay [8] deals with Fusarium oxysporum. As to the kind of experiment: Antifungal activity against Fusarium oxysporum assessed as growth inhibition at 300 uM after 48 hr by microplate photometric analysis. In kind it is functional. To be noted: read-out: GI. Put shortly:
as §1

Assay [9] deals with Botrytis cinerea. As to the kind of experiment: Stimulation of Botryotinia fuckeliana growth at 30 uM after 48 hr by microplate photometric analysis. The class given is functional, organism-based. Put shortly:
(§4)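 Conidia came from 7–10-day PDA cultures (24 ± 2 °C, 12-h photoperiod) and were filtered and adjusted photometrically to 1.0 × 10^6/mL. B. cinerea was isolated from grape, C. gloeosporioides from strawberry and F. oxysporum from orchid. Growth was run in MOPS-buffered RPMI (0.165 M, pH 7) at final 30, 100 or 300 µM from 120 mM ethanol stocks, with duplicate wells, and read as A620 at 48 h. Results are % of untreated growth.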

Assay [10] deals with Phomopsis obscurans. The experiment in a line: Antifungal activity against Phomopsis obscurans assessed as growth inhibition at 100 uM after 120 hr by microplate photometric analysis. The class given is functional. Conditions: Paraphomopsis obscurans, read-out: GI. Put shortly: as §3
The test system of assay [11] is Botrytis cinerea. As to the kind of experiment: Antifungal activity against Botryotinia fuckeliana assessed as growth inhibition at 300 uM after 48 hr by microplate photometric analysis. In kind it is functional, organism-based. Put shortly:
as §4

The test system of assay [12] is Phomopsis obscurans. As to the kind of experiment: Stimulation of Phomopsis obscurans growth at 30 to 300 uM after 120 hr by microplate photometric analysis. In kind it is functional, organism-based. To be noted: Paraphomopsis obscurans. Put shortly: as §3
In assay [13] the test system is Diaporthe ampelina. As to the kind of experiment: Stimulation of Diaporthe ampelina growth at 30 to 300 uM after 120 hr by microplate photometric analysis. The class given is functional, organism-based. Put shortly: as §2
Assay [14] relates to Botrytis cinerea. As to the kind of experiment: Stimulation of Botryotinia fuckeliana growth at 30 to 300 uM after 48 hr by microplate photometric analysis. In kind it is functional, organism-based. Put shortly: as §1
In assay [15] the test system is Colletotrichum gloeosporioides. As to the kind of experiment: Stimulation of Colletotrichum gloeosporioides growth at 30 to 300 uM after 48 hr by microplate photometric analysis. In kind it is functional, organism-based. Put shortly: as §4
The subject of assay [16] is Colletotrichum acutatum. The experiment in a line: Stimulation of Colletotrichum acutatum growth at 30 uM after 48 hr by microplate photometric analysis. The class given is functional. Put shortly: as §1
Assay [17] deals with Colletotrichum gloeosporioides. The experiment in a line: Antifungal activity against Colletotrichum gloeosporioides assessed as growth inhibition at 300 uM after 48 hr by microplate photometric analysis. The class given is functional. Conditions: read-out: GI. Put shortly:
as §1

Assay [18] relates to Diaporthe ampelina. The experiment in a line: Antifungal activity against Diaporthe ampelina assessed as growth inhibition at 300 uM after 120 hr by microplate photometric analysis. The class given is functional. To be noted: read-out: GI. Put shortly: as §3
For assay [19], the system named is Phomopsis obscurans. The experiment in a line: Antifungal activity against Phomopsis obscurans assessed as growth inhibition at 30 to 300 uM after 120 hr by microplate photometric analysis. In kind it is functional, organism-based. Conditions: Paraphomopsis obscurans. Put shortly:
as §3

Assay [20] relates to Diaporthe ampelina. As to the kind of experiment: Antifungal activity against Diaporthe ampelina assessed as growth inhibition at 30 to 300 uM after 120 hr by microplate photometric analysis. In kind it is functional, organism-based. Put shortly: as §3
The subject of assay [21] is Fusarium solani. The experiment in a line: Fungistatic activity against Fusarium solani assessed as growth inhibition. In kind it is functional, organism-based.
Assay [22] relates to Fusarium oxysporum. The experiment in a line: Stimulation of Fusarium oxysporum growth at 30 uM after 48 hr by microplate photometric analysis. In kind it is functional, organism-based. Put shortly:
as §4

Assay [23] has as its system Colletotrichum fragariae. The experiment in a line: Antifungal activity against Colletotrichum fragariae assessed as growth inhibition at 300 uM after 48 hr by microplate photometric analysis. Conditions: read-out: GI. In kind it is functional. Put shortly:
as §1

In the case of `Cn1c(CCCCCCc2ccc3c(c2)OCO3)cc(=O)c2ccccc21`, the “growth inhibition (GI)” value in assay [1], in [2] and in assay [6] was “Active” each time. Besides, the inhibition of growth at 300 µM in assay [3] was found to be 57%. The inhibition of growth at 30 µM in assay [4] turned out to be 100%. In assay [5], the inhibition of growth at 100 µM was found to be 67.7%.

`CCCCCCCCCc1cc(=O)c2ccccc2[nH]1`: the “growth inhibition (GI)” value in [1] and in [2] was “Active” throughout. For the same compound, the “growth inhibition (GI)” value in assay [7] was “inactive”. Moreover, the inhibition of growth at 300 µM in [8] was found to be 37%; in assay [3] it was 50%. Moreover, the result in assay [9] was Active. Further, the inhibition of growth at 100 µM in assay [10] worked out at 100%.

Regarding `O=c1cc(CCCCc2ccc3c(c2)OCO3)[nH]c2ccccc12`, the “growth inhibition (GI)” value in [11] and in [2] was “Active” each time. Moreover, in assay [4], the inhibition of growth at 30 µM is 100%.

With `O=c1cc(O)c2ccccc2o1` [4-HYDROXYCOUMARINS], the result in assay [12], in assay [13], in assay [14] and in [15] was Active. Besides, the Activity in [16] came out at 15%.

Regarding `CCCCNC(=O)n1c(NC(=O)OC)nc2ccccc21` [BENOMYL], the “growth inhibition (GI)” value in assay [1] came to 76%. For the same compound, the inhibition of growth at 300 µM in assay [8] stood at 77%; in [17] it was 66%; in assay [3], 33%; in [18], 57%. In addition, the “growth inhibition (GI)” value in assay [6] and in assay [19] was “Active” each time.

As a reminder, the IC50 is the concentration needed to halve the response being measured. For `COc1c2ccoc2cc2oc(=O)ccc12` [BERGAPTEN], in [20], the “growth inhibition (GI)” value is “Active”. Also, the outcome in assay [15] was Active. The same compound registered an Activity in assay [16] of 15%. Moreover, the inhibition of growth at 30 µM in [4] is 80%. For the same compound, in assay [21], the IC50 turned out to be 27.7 µM.

With `O=C1C2CC=CCC2C(=O)N1SC(Cl)(Cl)Cl` (configuration not stated) [CAPTAN], in assay [8], the inhibition of growth at 300 µM came to 100%. The “growth inhibition (GI)” value in [20] and in assay [19] was “Active” throughout.

In the case of `Cn1c(-c2ccc3c(c2)OCO3)cc(=O)c2ccccc21` [GRAVEOLINE], the “growth inhibition (GI)” value in assay [1] was “Active”. The inhibition of growth at 300 µM in [8] worked out at 44%. The outcome in assay [13] and in assay [9] was Active. The inhibition of growth at 100 µM in assay [10] is 100%.

In the case of `COc1ccc2ccc(=O)oc2c1` [HERNIARIN], the “growth inhibition (GI)” value in assay [11] was “Active”. For the same compound, the result in [22], in assay [13], in [15] and in assay [9] was Active. In addition, the inhibition of growth at 300 µM in [23] stood at 21%. In [16], this compound had an Activity of 15%.

`COc1cc2nc3occc3c(OC)c2cc1OC` [KOKUSAGININE]: the “growth inhibition (GI)” value in assay [1] and in assay [2] was “Active” each time. The inhibition of growth at 300 µM in assay [7] was 100%; in assay [17] it was 50%. For the same compound, in assay [4], the inhibition of growth at 30 µM worked out at 80%.

`COc1c2occc2cc2ccc(=O)oc12` [METHOXSALEN]: the figures for the inhibition of growth at 300 µM in assay [7], in [8] and in assay [23] were 100%, 50% and 29%, respectively. For the same compound, the “growth inhibition (GI)” value in assay [11] and in assay [20] was “Active” in each case. Also, the outcome in assay [15] was Active. The same compound returned an Activity in [16] of 15%. For the same compound, the inhibition of growth at 30 µM in assay [4] was found to be 80%. In addition, the IC50 in [21] worked out at 125 µM.

As to `O=c1ccc2ccc(O)cc2o1` [UMBELLIFERONE], the result in assay [12], in [13], in [14] and in assay [15] was Active. This compound also gave an Activity in [16] of 15%.
